S1P1 ag-PAM – S1P1 agonists and agonism potentiators, primary screen, cell-based, primary and confirmation screens, CRE-bla reporter; Sphingosine 1-phosphate receptor 1 (Homo sapiens), P21453; S1P1 CRE-bla cells, forskolin, beta-lactamase FRET, potentiator mode; S1P1 agonist co-added at EC20, 2 nM; 100% = saturating reference agonist, 0% = basal; activation, % at 9.5 µM; 56,000 compounds, 0.57% hits; AID 449, 2006;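 active means activation above a cutoff set at the mean activation of all tested compounds plus 3 SD, cut at about 54% in these data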;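 further: forskolin at 4 µM as EC80 and the EC20 agonist is SEW2871; 100% = SEW2871 at its EC100 plus forskolin at EC80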
M1 agonist – M1 muscarinic receptor agonists, primary screen, CHO-M1 cells, Fluo-4 calcium, agonist mode. B-score at 10 µM. Muscarinic acetylcholine receptor M1. Fluo-4 calcium fluorescence; hits give high values. 64,000 compounds, 3% hits;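 active means fluorescence rise, raw or as B-score row- and column-corrected plate score, outside the 99.7% band of its plate's samples, either direction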
TNAP act mid DEA – human TNAP enzyme activators, primary screen, biochemical, luminescent, intermediate phosphate acceptor level; activation factor at 20 µM; 64,000 tested, under 10 active; purified TNAP, CDP-star luminescence, 100 mM DEA, 30 min; hits give high values; scale: 0 levamisole-inhibited, 1 vehicle-only enzyme; Alkaline phosphatase, tissue-nonspecific isozyme (Homo sapiens), P05186;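 active means activation factor of at least 2 at 20 µM, relative to controls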
Target sequence (P05186 whole entry, looked up): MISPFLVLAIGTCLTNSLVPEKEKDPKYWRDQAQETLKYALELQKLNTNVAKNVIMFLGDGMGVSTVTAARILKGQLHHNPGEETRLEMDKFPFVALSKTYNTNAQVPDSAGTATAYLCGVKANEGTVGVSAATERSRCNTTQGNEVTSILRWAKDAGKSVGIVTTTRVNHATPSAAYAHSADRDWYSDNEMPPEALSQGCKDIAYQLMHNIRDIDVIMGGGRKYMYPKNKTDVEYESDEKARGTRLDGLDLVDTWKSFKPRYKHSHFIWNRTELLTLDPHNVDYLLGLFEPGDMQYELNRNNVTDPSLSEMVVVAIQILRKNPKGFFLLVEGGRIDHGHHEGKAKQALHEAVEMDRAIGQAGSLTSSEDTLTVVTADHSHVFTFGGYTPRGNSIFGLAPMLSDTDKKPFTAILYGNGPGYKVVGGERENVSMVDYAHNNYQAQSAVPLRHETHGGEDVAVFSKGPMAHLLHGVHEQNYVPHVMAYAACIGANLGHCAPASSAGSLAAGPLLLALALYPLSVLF
M1 antagonist – antagonists of rat M1 muscarinic receptor; Muscarinic acetylcholine receptor M1 (Rattus norvegicus), P08482; CHO-M1 cells, Fluo-4 calcium, ACh EC80 antagonist mode; hits give low values; B-score at 10 µM; 64,000 compounds, 3.4% hits; AID 628, 2007;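 active means calcium fluorescence response, raw or row-and-column corrected B-score, differing from the plate sample mean either way at a set confidence level, mostly lower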
D1 mod – D1 CRE-luciferase signal change, two-sided – cell-based, HEK293 D1, dopamine EC30, D1 allosteric modulator project, primary screen. dopamine EC30 potentiation; actives deviate in either direction. B-score at 10 µM. 58,000 compounds, 5.9% hits. AID 641, 2007;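 active means luminescence count or its row- and column-corrected plate score outside the 99.7% band of the plate's sample wells, on either side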
S1P3 agonist – human S1P3 receptor agonists, primary screen, cell-based, primary and confirmation, NFAT-BLA reporter; Sphingosine 1-phosphate receptor 3 (Homo sapiens), Q99500; S1P3 NFAT-BLA reporter cells, agonism, FRET ratio; relative to 1 µM S1P, basal subtracted; activation, % at 4.5 µM; 60,000 compounds, 0.1% hits; AID 373, 2006;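 active means activation above the screen-wide mean plus 3 SD, cut at about 4.5% in these data, passing the limit was not always enough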
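Assay system: stable CHO line with human S1P3, Gα16, NFAT-BLA reporter; Detection: FRET β-lactamase substrate fluorescence, excitation 405 nm, 460/535 nm emission ratio, background-subtracted; Read-out: percent activation versus median 1 µM S1P response, basal-subtracted, per plate; Incubation: cells plated overnight, compound 4 h 37 °C, substrate 2 h RT.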
* = called active by the depositor. The list is not random: actives were taken first. Their share in the collection is about 11%.

How did Nc1nc2c3ccccc3nc(C3CC3)n2n1 do in these assays?
TNAP act mid DEA: 0.9; S1P3 agonist: 0

Results for N#Cc1nc(COc2ccc(Cl)cc2Cl)oc1N1CCN(c2ccccc2)CC1 ?
S1P1 ag-PAM: 69*; M1 agonist: 0.52; TNAP act mid DEA: 0.9; M1 antagonist: -0.1; D1 mod: -1.5; S1P3 agonist: 0

Results for CC1CCN(c2nc3ccccc3nc2C(C#N)S(=O)(=O)c2ccccc2)CC1 (stereo not given) ?
M1 agonist: 3.8*; TNAP act mid DEA: 1; M1 antagonist: 0.52

Results for Cc1ccc(S(=O)(=O)N2CCOCC2)cc1C(=O)Nc1nc(-c2cccnc2)cs1 ?
M1 agonist: 0.21; TNAP act mid DEA: 0.9; M1 antagonist: 0.88; D1 mod: -0.1

What do the screens show for `CCCCC(=O)NC1(C(F)(F)F)C(=O)Nc2c1c(=O)n(C)c(=O)n2C` (stereo not given)?
S1P1 ag-PAM: -7; M1 agonist: -0.29; TNAP act mid DEA: 0.9; M1 antagonist: 1.5*; D1 mod: -0.3; S1P3 agonist: 1

How did Cc1noc(C)c1S(=O)(=O)N1CCC(C(=O)N2CCC(N3CCCCC3)CC2)CC1 do in these assays?
S1P1 ag-PAM: -16; M1 agonist: -0.16; TNAP act mid DEA: 1; M1 antagonist: 0.19; D1 mod: -0.39; S1P3 agonist: 0

How did Cc1ccc(-n2nc3ccc(N)cc3n2)cc1 do in these assays?
S1P1 ag-PAM: 9; M1 agonist: -0.13; TNAP act mid DEA: 0.9; M1 antagonist: -0.67; D1 mod: -4.4*; S1P3 agonist: 0

What do the screens show for `O=C(Nc1cccnc1)c1cccc(S(=O)(=O)N2CCOCC2)c1`?
M1 agonist: 0.022; TNAP act mid DEA: 0.9; M1 antagonist: 0.15; D1 mod: -0.027; S1P3 agonist: 0

What do the screens show for `COc1ccc(-c2nc3cc(NC(=O)Cc4ccc(OC)c(OC)c4)ccc3o2)cc1`?
S1P1 ag-PAM: 81*; M1 agonist: -0.46; TNAP act mid DEA: 0.9; M1 antagonist: -0.63; D1 mod: -3.9*; S1P3 agonist: -1

What do the screens show for `O=C(CN(C(=O)c1cc2c(s1)CCC2)C1CCCC1)NCc1cccs1`?
M1 agonist: -0.22; TNAP act mid DEA: 1; M1 antagonist: 0.64; D1 mod: 0.022

How did CCOC(=O)N1CCN(C(=O)Nc2ccc3nc(C)c(C)nc3c2)CC1 do in these assays?
S1P1 ag-PAM: -12; M1 agonist: -0.081; TNAP act mid DEA: 1; M1 antagonist: -0.32; D1 mod: -0.12; S1P3 agonist: -2

Results for CC(C)Cn1c(N)c(C(=O)COC(=O)c2ccc3ccccc3n2)c(=O)n(C)c1=O ?
S1P1 ag-PAM: -85; M1 agonist: 0.042; TNAP act mid DEA: 0.9; M1 antagonist: -0.047; D1 mod: 1.2; S1P3 agonist: 0

Results for O=C(COc1ccccc1Cl)Nc1ccc(Cl)cn1 ?
S1P1 ag-PAM: -7; TNAP act mid DEA: 1; D1 mod: -1.5; S1P3 agonist: 0

Results for COc1cc(C2c3c(oc4c(C)cc(C)cc4c3=O)C(=O)N2Cc2cccnc2)cc(OC)c1OC (stereo not given) ?
S1P1 ag-PAM: -22; M1 agonist: 0.93; TNAP act mid DEA: 1; M1 antagonist: 1.3; D1 mod: -0.38; S1P3 agonist: -1

How did COc1ccccc1-n1cc(C(=O)NCC(=O)N2CCN(c3ccccc3)CC2)c2ccccc2c1=O do in these assays?
S1P1 ag-PAM: 13; M1 agonist: 0.63; TNAP act mid DEA: 0.9; M1 antagonist: -0.41; D1 mod: -0.0067; S1P3 agonist: -1

What do the screens show for `CCC(=O)Nc1c(C#N)c2nc3ccccc3nc2n1C1CCCCC1`?
S1P1 ag-PAM: -25; M1 agonist: -1.7; TNAP act mid DEA: 0.9; M1 antagonist: -0.65; D1 mod: 1.3; S1P3 agonist: 0

How did Cc1cc(NC(=O)c2cnn3c(C(F)F)cc(-c4ccccc4)nc23)no1 do in these assays?
S1P1 ag-PAM: 8; M1 agonist: -0.55; TNAP act mid DEA: 0.8; M1 antagonist: 0.04; D1 mod: 1.9; S1P3 agonist: 0

What do the screens show for `COC(=O)c1ccsc1NC(=O)c1ccc2c(c1)OCCO2`?
S1P1 ag-PAM: -10; M1 agonist: 1.4; TNAP act mid DEA: 1; M1 antagonist: 0.28; D1 mod: 3.8*; S1P3 agonist: -1

How did O=C(O)C1C2C=CC(C2)C1C(=O)NCc1ccccn1 (stereo not given) do in these assays?
M1 agonist: 0.7; TNAP act mid DEA: 1; M1 antagonist: 2.7*; D1 mod: -0.66

What do the screens show for `CCc1ccc2nc(N3CCN(C)CC3)c(C#N)cc2c1`?
S1P1 ag-PAM: -6; M1 agonist: -0.13; TNAP act mid DEA: 1; M1 antagonist: 0.063; D1 mod: -4.9*; S1P3 agonist: 0

Results for CCOC(=O)C1CCN(C(=O)Nc2ccccc2Cl)CC1 ?
S1P1 ag-PAM: -2; M1 agonist: 0.2; TNAP act mid DEA: 1; M1 antagonist: -0.2; D1 mod: 0.5; S1P3 agonist: -2

What do the screens show for `CCc1nc(SCC(N)=O)c2c(=O)n(C)c(=O)n(C)c2n1`?
S1P1 ag-PAM: -4; M1 agonist: 0.43; TNAP act mid DEA: 0.9; M1 antagonist: -0.096; D1 mod: 0.19; S1P3 agonist: 0

Results for O=S(=O)(NCCCN1CCN(c2ccccc2F)CC1)c1cccc2cccnc12 ?
S1P1 ag-PAM: 23; M1 agonist: -1.5; TNAP act mid DEA: 1; M1 antagonist: 0.63; D1 mod: -2.9*; S1P3 agonist: 0

What do the screens show for `COc1ccc(/C(O)=C2/C(=O)C(=O)N(CCN(C)C)C2c2ccccc2)cc1Cl` (stereo not given)?
S1P1 ag-PAM: 22; M1 agonist: -0.8; TNAP act mid DEA: 0.9; M1 antagonist: 1*; S1P3 agonist: -1

What do the screens show for `CCSC1=C(C#N)C(c2cccc(Br)c2)CC(=O)N1` (stereo not given)?
S1P1 ag-PAM: -18; M1 agonist: 0.0024; TNAP act mid DEA: 0.9; M1 antagonist: 11*; D1 mod: 1.1; S1P3 agonist: -1

How did O=C(/C=C/Nc1ccccc1Br)c1ccccn1 do in these assays?
M1 agonist: -0.0025; TNAP act mid DEA: 0.9; M1 antagonist: 0.054; D1 mod: -8.1*
